# MLLE-PAM2 inh = blocks PAM2 peptide binding to the PABP1 MLLE domain. GST-MLLE / FITC-PAM2 fluorescence polarization. inhibition, % at 20 µM. 360,000 tested, 0.36% active; in the data active = inhibition above about 35%, passing the limit was not always enough;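 also: plate controls were DMSO wells with GST-MLLE for no effect and wells lacking GST-MLLE protein for full effect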
# Target sequence (P11940 whole entry, looked up, the tested form may be a part): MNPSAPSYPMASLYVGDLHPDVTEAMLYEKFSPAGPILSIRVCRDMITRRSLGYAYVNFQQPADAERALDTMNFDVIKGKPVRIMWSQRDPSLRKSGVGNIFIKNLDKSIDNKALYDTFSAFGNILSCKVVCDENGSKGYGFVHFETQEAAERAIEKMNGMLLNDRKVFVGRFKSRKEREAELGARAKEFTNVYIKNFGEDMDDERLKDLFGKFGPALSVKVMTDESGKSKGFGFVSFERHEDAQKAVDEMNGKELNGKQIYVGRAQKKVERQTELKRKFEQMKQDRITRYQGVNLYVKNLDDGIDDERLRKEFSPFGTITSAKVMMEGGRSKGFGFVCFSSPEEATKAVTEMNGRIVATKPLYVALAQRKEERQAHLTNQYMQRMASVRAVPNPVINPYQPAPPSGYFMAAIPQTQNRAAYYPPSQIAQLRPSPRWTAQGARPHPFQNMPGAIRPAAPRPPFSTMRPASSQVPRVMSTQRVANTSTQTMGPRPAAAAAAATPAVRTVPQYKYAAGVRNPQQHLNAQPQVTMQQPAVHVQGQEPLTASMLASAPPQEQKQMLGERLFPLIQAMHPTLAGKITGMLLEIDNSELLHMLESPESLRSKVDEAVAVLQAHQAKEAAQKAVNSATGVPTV
# IMP-1 inh-1 = inhibitors of Pseudomonas aeruginosa IMP-1 metallo-beta-lactamase; inhibition, % at 5.6 µM; 290,000 tested, 0.45% active; AID 1556; purified IMP-1, nitrocefin hydrolysis, epi-absorbance fluorescence;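 active = inhibition above the mean plus 3 SD of all compounds in the same screening run, cut at about 4.5% in these data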;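 also: 0% = IMP-1 with DMSO and 100% = DMSO wells lacking enzyme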
#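 Test system: recombinant IMP-1 enzyme, purified / Medium: HEPES buffer pH 7.1 with ZnSO4 and Brij 35 / Doses: single dose, 5.6 µM / Times: 25 °C, 15 min preincubation, 25 min reaction / Detection: Epi-absorbance via hydrolysed-nitrocefin quenching of white-plate fluorescence, 480/530 nm, EDTA stop / Evaluation: percent inhibition from optical density relative to buffer-blank wells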
# PABP FP inh = PABP-poly(A) binding inhibition; 290,000 tested, 1% active; calls only at 35 µM; P11940; PABP-poly(A) RNA binding, fluorescence polarization;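 also: calls also rest on retests at 20 µM and on dose response follow-up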
# eIF4H FP inh = inhibitors of RNA binding by human eIF4H. Q15056. eIF4H fluorescence polarization binding assay. inhibition, % at 35 µM. 290,000 tested, 0.94% active;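 also: calls also rest on retests at 20 µM and on dose response follow-up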
# VIM-2 inh = blocks Pseudomonas aeruginosa VIM-2 metallo-beta-lactamase; purified VIM-2, nitrocefin hydrolysis, epi-absorbance fluorescence; inhibition, % at 5.6 µM; 290,000 tested, 0.89% active; AID 1527;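 active = inhibition above the mean of all tested compounds plus 3 SD, cutoff set per screening run, cut at about 7.5% in these data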;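 also: red hydrolysis product quenches plate fluorescence so inhibitors raise well fluorescence; 0% = enzyme with DMSO and 100% = DMSO without enzyme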
# IMP-1 inh-2 = blocks IMP-1 metallo-beta-lactamase in VIM-2 selectivity screen; shares compounds with VIM-2 inh; purified IMP-1, nitrocefin hydrolysis, epi-absorbance fluorescence; inhibition, % at 5.6 µM; 1,300 tested, under 10 active;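 also: 0% = enzyme with vehicle and 100% = vehicle without enzyme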
# VIM-2 FRET inh = VIM-2 FRET inhibition, artifact counter-screen; shares compounds with VIM-2 inh; purified VIM-2, CCF2 FRET substrate hydrolysis; inhibition, % at 5.6 µM; 1,300 tested, 23% active; AID 1857;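 active = inhibition above the mean of all tested compounds plus 3 SD, cut at about 19% in these data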;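 also: 0% = VIM-2 plus DMSO and 100% = no enzyme wells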
# TEM-1 inh = selectivity counter-screen for VIM-2 inhibitors: E. coli TEM-1 inhibitors; inhibition, % at 5.6 µM; shares compounds with VIM-2 inh; AID 1866; 1,300 tested, 3% active; Purified TEM-1, nitrocefin hydrolysis, epi-absorbance fluorescence;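 active = inhibition above that campaign's mean inhibition plus 3 SD, cut at about 0.46% in these data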;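 also: 0% = TEM-1 with DMSO and 100% = TEM-1 with 100 µM potassium clavulanate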
# VIM-2 confirm 2 = confirmation of P. aeruginosa VIM-2 metallo-beta-lactamase inhibitors | 1,300 tested, 96% active | inhibition, % at 5.6 µM | AID 2187 | purified VIM-2, nitrocefin hydrolysis, epi-absorbance | shares compounds with VIM-2 inh;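 active = inhibition of the VIM-2 beta-lactamase enzyme above about 11% from the earlier first-round screen, limit read from the data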;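 also: 0% = VIM-2 with DMSO and 100% = buffer wells without enzyme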
# * hit, by the source's call; i = inactive; ? = inconclusive; . = no result given. In the library only some 2.2% were active in any assay of this set; here they are far more common. Unless noted, no rule for the calls is given here.
SMILES,MLLE-PAM2 inh,IMP-1 inh-1,PABP FP inh,eIF4H FP inh,VIM-2 inh,IMP-1 inh-2,VIM-2 FRET inh,TEM-1 inh,VIM-2 confirm 2
O=C(CCCN1C(=O)/C(=C/c2ccccc2)SC1=S)Nc1ccc(C(=O)O)c(O)c1,16,-4,i,1,-1,.,.,.,.
CCCn1c(=N)c(C#N)cc2c(=O)n3ccccc3nc21,12,-2,i,1,1,.,.,.,.
C/C(=N/NC(=O)C(O)(c1ccccc1)c1ccccc1)c1ccc([N+](=O)[O-])o1,-11,0,i,31,-1,.,.,.,.
CC(C)(C)c1ccc(-c2n[nH]c(=S)n2CCCN2CCOCC2)cc1,-23,-2,i,0,13*,-4,33*,-8,22*
O=C(O)c1cccc(Nc2nc(-c3cc4ccccc4oc3=O)cs2)c1,1,6.2*,i,21,1,.,.,.,.
O=C(NC1CC1)C1CCN(c2nc3ccccc3s2)CC1,-7,-3,i,-2,-5,.,.,.,.
O=C(COc1ccc2c(c1)oc(=O)c1ccccc12)NCCN1CCOCC1,-5,2,i,-5,19*,-3,1,-6,27*
CC(Sc1nc(C(C)(C)C)cc(-c2ccccc2)c1C#N)C(=O)Nc1ccccc1 (stereo not drawn),17,-3,i,-6,-2,.,.,.,.
C/C(Cl)=C\Cn1c(NCCCn2ccnc2)nc2c1c(=O)n(C)c(=O)n2C,-3,-5,i,-2,31*,-4,-3,-7,49*
CC12CCC(c3c(C(=O)O)nn(-c4ccccc4)c31)C2(C)C (stereo not drawn),5,0,i,4,14*,-3,26*,-2,18*
Cc1nc2c(C)cccc2cc1C(=O)N/N=C/c1cccnc1,-7,-4,i,-4,-4,.,.,.,.
CC1=NN(c2ccccc2)C(=O)/C1=C\c1ccc(Oc2ccc([N+](=O)[O-])cc2[N+](=O)[O-])cc1,1,-1,i,-6,-2,.,.,.,.
CCCC(=O)Nc1ccc(Nc2ccccc2)cc1,-3,-1,i,-6,-2,.,.,.,.
CCN(CC)CCNC(=O)c1cc2c(=O)n(C)c3ccccc3c2n1C,-3,-4,i,-7,20*,-3,2,-5,31*
O=C(NCCN1CCN(c2ccccc2)CC1)c1cccn2c(=O)c3ccccc3nc12,14,-3,i,1,3,.,.,.,.
CCN1CCN(C(=O)CSc2cc(=O)n(C)c3ccccc23)CC1,8,-3,i,-6,37*,-2,-2,-5,56*
CCn1c(CSc2nc3ccccc3s2)nnc1SCC(=O)c1ccc(Cl)cc1,-54,-5,i,-7,-1,.,.,.,.
COc1cc(OC)c2c(=O)c(OC)c(-c3ccc(OC)c(OC)c3)oc2c1,-12,-2,i,-2,16*,-2,-6,-3,35*
c1cncc(-c2nnc(SCc3nc4ccccc4[nH]3)o2)c1,-23,-5,i,-1,-3,.,.,.,.
c1ccc(CN2CCN(CCCNc3ccc4nnc(-c5ccccc5)n4n3)CC2)cc1,3,-2,i,-7,62*,0,4,0.8*,76*
COC(=O)c1ccccc1NC(=S)NC(=O)c1ccc(C)cc1,36,-1,i,-8,0,.,.,.,.
CCc1nn(CC(=O)N2CCN(CC)CC2)c(=O)c2cc3sccc3n12,0,1,i,-4,41*,-3,3,-8,50*
Cc1ccc(-c2nnc(SCC(=O)Nc3sc(C)c(C)c3C#N)n2C)cc1,-2,-1,i,12,-1,.,.,.,.
CC1(C)CC(NC(=O)COc2ccc3c4c(c(=O)oc3c2)CCCC4)CC(C)(C)N1,-18,2,i,-3,20*,-3,-2,-6,26*
Cc1ccc(C)c(-n2c(-c3ccco3)n[nH]c2=S)c1,1,.,.,.,.,.,.,.,.
SMILES,MLLE-PAM2 inh,IMP-1 inh-1,PABP FP inh,eIF4H FP inh,VIM-2 inh,IMP-1 inh-2,VIM-2 FRET inh,TEM-1 inh,VIM-2 confirm 2
CCN(CC)CCOc1ncnc2c1oc1ccccc12,-3,0,i,-2,15*,-3,1,-5,14*
CCc1nc(CNC(=O)C2CCC(=O)N(CCc3cccc(F)c3)C2)no1 (stereo not drawn),-10,-1,i,-4,-1,.,.,.,.
N=C1/C(=C/c2cccs2)C(=O)N=C2SN=C(SCc3ccccc3)N12,-10,-4,i,15,-6,.,.,.,.
COC(=O)c1ccc(-c2ccc(C(=O)N3CCCN(C)CC3)cc2)cc1,.,-4,i,-2,13*,-4,30*,-6,21*
Cc1ccc(CNC(=O)Nc2ccc(F)cc2)n1C,5,-3,i,6,-3,.,.,.,.
O=C1Nc2cc(C(=O)NCCCN3CCOCC3)ccc2S/C1=C/c1ccccc1F,23,-1,i,-9,30*,-3,49*,-6,34*
Fc1ccccc1-c1n[nH]c(=S)n1CC1CCCO1 (stereo not drawn),-10,-3,i,5,35*,-4,61*,-6,44*
Cc1c(O)c(CN2CCCCC2)cc2c1oc(=O)c1ccccc12,-17,-2,i,-8,5,.,.,.,.
Cc1c(CC(=O)O)c(=O)oc2c(C)c(OCc3ccc(F)cc3F)ccc12,-16,-1,i,0,-1,.,.,.,.
CCN(CC)CCC(=O)Nc1cccc2c1C(=O)c1ccccc1C2=O,2,-1,i,3,33*,-2,-1,-9,45*
CCn1c2ccc(F)cc2c2nc3ccccc3nc21,17,-1,i,6,1,.,.,.,.
CCOP(=O)(O)c1ccccc1OCCOc1ccccc1P(=O)(O)OCC,-7,-2,i,-5,-3,.,.,.,.
CCc1cc(Cn2nc(-c3ccccc3)cc2C(=O)NCc2cccs2)on1,-5,.,.,.,.,.,.,.,.
COCCNC(=O)c1cc2c(=O)n(C)c3ccccc3c2n1C,12,-4,i,8,14*,-3,2,-7,22*
CCN(CC)C(=O)[C@H]1C[C@H](CC(=O)NCCc2ccccn2)C(=O)N2CCc3c([nH]c4ccc(Cl)cc34)[C@]12C,-6,.,.,.,.,.,.,.,.
O=c1[nH]c(-c2ccccc2F)nc2c1sc(=S)n2Cc1ccccc1,5,-3,i,-1,-4,.,.,.,.
O=C(N/N=C/c1cc([N+](=O)[O-])ccc1Cl)c1ccc2nc[nH]c2c1,-8,-2,i,-8,0,.,.,.,.
Cc1cccc(C(=O)OCC(=O)Nc2ccccc2C(=O)NC2CC2)c1,-4,.,.,.,.,.,.,.,.
